The text below walks through data of ChEMBL document CHEMBL1129356, “Novel 3,7-diheterabicyclo[3.3.1]nonanes that possess predominant class III antiarrhythmic activity in 1-4 day post infarction dog models: X-ray diffraction analysis of 3-[4-(1H-imidazol-1-yl)benzoyl]-7-isopropyl-3,7-diazabicyclo[3.3.1]nona ne dihydroperchlorate” (1996).

The subject of test [1] is Canis familiaris. The experiment in a line: (§1) Antiarrhythmic property His-Purkinje conduction time(post drug) is compared to lidocaine(2) using doses(3 and 6 mg/kg). The format is functional, Canis lupus familiaris, His-Purkinje system. In a few lines: (§2)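 Mongrel dogs (about 12–25 kg), 1–4 days after coronary occlusion infarction, under sodium pentobarbital (~30 mg/kg) with 12-lead ECG monitoring. Agents and lidocaine were given iv at 3 and 6 mg/kg. Programmed ventricular stimulation was applied at baseline, about 2–5 min after each dose, and at 30 min. SVT was defined as ≥250 beats/min lasting ≥30 s. Pre means drug-free; post means after dosing.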

Test [2] has as its system Canis familiaris. The experiment in a line: Antiarrhythmic property Mean blood pressure (drug free) is compared to Lidocaine using doses(3 and 6 mg/kg). The format is functional, Canis lupus familiaris. The gist of the method:
(§3)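 Mongrel dogs (~12–25 kg), 1–4 days after coronary occlusion leaving a surviving epicardial rim, anesthetized with sodium pentobarbital (~30 mg/kg). 12-lead ECG monitored throughout. Agent given iv at 3 and 6 mg/kg. Parameters recorded before (drug free) and after dosing. Programmed electrical stimulation tested SVT inducibility (≥250 beats/min, ≥30 s) at baseline, ~2–5 min after each dose, and at 30 min.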

In test [3] the test system is Canis familiaris. The experiment in a line: Antiarrhythmic property is compared to lidocaine(2) using doses(3 and 6 mg/kg). Time required for the ventricular myocardium to undergo depolarization and repolarization ((post drug). Type of test: functional, Canis lupus familiaris. In a few lines:
as §2

In test [4] the test system is Canis familiaris. The test is described as follows: Antiarrhythmic property Heart rate (drug free) is compared to Lidocaine using doses (3 and 6 mg/kg). Type of test: functional, Canis lupus familiaris. In a few lines: as §3
The subject of test [5] is Canis familiaris. The experiment in a line: Antiarrhythmic property A-V nodal conduction time(drug free) is compared to lidocaine(2) using doses(3 and 6 mg/kg). The format is functional, Canis lupus familiaris, Heart. The gist of the method: as §2
In test [6] the test system is Canis familiaris. The test is described as follows: (§4) Antiarrhythmic property ventricular effective refractory period(drug free) is compared to lidocaine(2) using doses(3 and 6 mg/kg). The format is functional, Canis lupus familiaris, Heart. In a few lines:
as §3

Test [7] has as its system Canis familiaris. The experiment in a line: Antiarrhythmic property A-V nodal conduction time(post drug) is compared to lidocaine(2) using doses(3 and 6 mg/kg). The format is functional, Canis lupus familiaris, Heart. In a few lines: as §2
In test [8] the test system is Canis familiaris. The test is described as follows: Antiarrhythmic property His-Purkinje conduction time(drug free) is compared to lidocaine(2) using doses(3 and 6 mg/kg). The format is functional, Canis lupus familiaris, His-Purkinje system. The gist of the method:
as §2

Test [9] concerns Canis familiaris. The test is described as follows: Antiarrhythmic property Heart rate (post drug) is compared to Lidocaine using doses(3 and 6 mg/kg). system. Type of test: functional, Canis lupus familiaris. In a few lines: as §3
Test [10] relates to Canis familiaris. The experiment in a line: Antiarrhythmic property Mean blood pressure(post drug) is compared to Lidocaine using doses(3 and 6 mg/kg). The format is functional, Canis lupus familiaris. In a few lines: as §3
In test [11] the test system is Canis familiaris. The test is described as follows: Antiarrhythmic property is compared to lidocaine(2) using doses(3 and 6 mg/kg). Time required for the ventricular myocardium to undergo depolarization and repolarization (drug free). The format is functional, Canis lupus familiaris. The gist of the method:
as §2

The subject of test [12] is Canis familiaris. The experiment in a line: Antiarrhythmic property Nonsustained ventricular tachycardia is compared to lidocaine(2) using dose of (3 and 6 mg/kg). Type of test: functional, Canis lupus familiaris, Heart. The gist of the method:
as §2

Test [13] concerns Canis familiaris. The experiment in a line: Tested for antiarrhythmic property by measuring ability to decrease heart rate(drug free) is compared to Lidocaine using doses (3 and 6 mg/kg). Type of test: functional, Canis lupus familiaris. The gist of the method: as §2
Test [14] relates to Canis familiaris. The experiment in a line: Tested for antiarrhythmic property by measuring ability to decrease Mean blood pressure (drug free) is compared to Lidocaine using doses(3 and 6 mg/kg). Type of test: functional, Canis lupus familiaris. The gist of the method:
as §2

The test system of test [15] is Canis familiaris. The test is described as follows: Tested for antiarrhythmic property by measuring ability to decrease Mean blood pressure(post drug) is compared to Lidocaine using doses(3 and 6 mg/kg). Type of test: functional, Canis lupus familiaris. In a few lines:
as §2

For test [16], the system named is Canis familiaris. The test is described as §4. The format is functional, Canis lupus familiaris, Heart. In a few lines: as §2
This is another data set of the same source.

Test [17] relates to Canis familiaris. The test is described as follows: Tested for antiarrhythmic property by measuring ability to decrease heart rate(post drug) is compared to Lidocaine using doses(3 and 6 mg/kg). The format is functional, Canis lupus familiaris. The gist of the method:
as §2

Test [18] deals with Canis familiaris. The experiment in a line: Antiarrhythmic property ventricular effective refractory period(post drug) is compared to lidocaine(2) using doses(3 and 6 mg/kg). The format is functional, Canis lupus familiaris, Heart. The gist of the method:
as §2

For test [19], the system named is Canis familiaris. The description is as §1. The format is functional, Canis lupus familiaris, His-Purkinje system. The gist of the method:
as §2
The source holds these as a separate data set.

Test [20] concerns Canis familiaris. The experiment in a line: Antiarrhythmic property A-V nodal conduction time(post drug) is compared to lidocaine(2) using dose (3 and 6 mg/kg); No effect. Type of test: functional, organism-based. More on the design: dose 6 mg/kg. As to conditions: Canis lupus familiaris; Heart. The gist of the method:
as §2

Test [21] has as its system Canis familiaris. The experiment in a line: (§5) Antiarrhythmic properties are compared to lidocaine(2) using doses(3 and 6 mg/kg) measures His-Purkinje conduction time(drug free); No effect. The format is functional, organism-based. More on the design: dose 6 mg/kg. As to conditions: Canis lupus familiaris; His-Purkinje system. In a few lines:
as §2

For test [22], the system named is Canis familiaris. The test is described as follows: Antiarrhythmic property A-V nodal conduction time(drug free) is compared to lidocaine(2) using doses(3 and 6 mg/kg); No effect. Type of test: functional, organism-based. Details: dose 6 mg/kg. As to conditions: Canis lupus familiaris; Heart. The gist of the method: as §2
In test [23] the test system is Canis familiaris. The test is described as follows: Antiarrhythmic properties are compared to lidocaine(2) using doses(3 and 6 mg/kg). Time required for the ventricular myocardium to undergo depolarization and repolarization (drug free); No effect. More on the design: dose 6 mg/kg. As to conditions: Canis lupus familiaris. Type of test: functional, organism-based. The gist of the method:
as §2

Test [24] concerns Canis familiaris. The experiment in a line: Antiarrhythmic properties are compared to lidocaine(2) using doses(3 and 6 mg/kg).Tested for time required for the ventricular myocardium to undergo depolarization and repolarization (drug free); No effect. As to conditions: Canis lupus familiaris. Details: dose 6 mg/kg. The format is functional, organism-based. The gist of the method: as §2

In test [25] the test system is Canis familiaris. The description is as §5. Type of test: functional, organism-based. Details: dose 6 mg/kg. As to conditions: Canis lupus familiaris; His-Purkinje system. The gist of the method: as §2
This is another data set of the same source.

In test [26] the test system is Canis familiaris. The test is described as follows: Antiarrhythmic properties are compared to lidocaine(2) using doses(3 and 6 mg/kg) ventricular effective refractory period(post drug); No effect. Type of test: functional, organism-based. Details: dose 6 mg/kg. As to conditions: Canis lupus familiaris; Heart. In a few lines:
as §2

Test [27] concerns Canis familiaris. The experiment in a line: Antiarrhythmic properties are compared to lidocaine(2) using doses(3 and 6 mg/kg). Time required for the ventricular myocardium to undergo depolarization and repolarization ((post drug); No effect. The format is functional, organism-based. Details: dose 6 mg/kg. As to conditions: Canis lupus familiaris. The gist of the method:
as §2

The subject of test [28] is Canis familiaris. The experiment in a line: Antiarrhythmic properties are compared to lidocaine(2) using doses(3 and 6 mg/kg) ventricular effective refractory period(drug free); No effect. As to conditions: Canis lupus familiaris; Heart. Details: dose 6 mg/kg. Type of test: functional, organism-based. The gist of the method:
as §2

Test [29] deals with Canis familiaris. The test is described as follows: Antiarrhythmic properties are compared to lidocaine(2) using doses(3 and 6 mg/kg) measures His-Purkinje conduction time(post drug); No effect. The format is functional, organism-based. As to conditions: Canis lupus familiaris; His-Purkinje system. More on the design: dose 6 mg/kg. The gist of the method: as §2
Test [30] deals with Canis familiaris. The experiment in a line: Antiarrhythmic properties are compared to lidocaine(2) using doses(3 and 6 mg/kg). Tested for time required for the ventricular myocardium to undergo depolarization and repolarization ((post drug); No effect. As to conditions: Canis lupus familiaris. More on the design: dose 6 mg/kg. Type of test: functional, organism-based. The gist of the method:
as §2

The subject of test [31] is Canis familiaris. The test is described as follows: Antiarrhythmic property His-Purkinje conduction time(post drug) is compared to lidocaine(2) using doses(3 and 6 mg/kg); No effect. The format is functional, organism-based. Details: dose 6 mg/kg. As to conditions: Canis lupus familiaris; His-Purkinje system. The gist of the method: as §2
For test [32], the system named is Canis familiaris. The test is described as follows: Tested for antiarrhythmic property by measuring ability to decrease heart rate (drug free) is compared to Lidocaine using doses (3 and 6 mg/kg). Type of test: functional, Canis lupus familiaris. The gist of the method:
as §2

Test [33] deals with Canis familiaris. The test is described as follows: Tested for antiarrhythmic property by measuring ability to decrease Mean blood pressure (post drug) is compared to Lidocaine using doses(3 and 6 mg/kg). The format is functional, Canis lupus familiaris. In a few lines:
as §2

Test [34] has as its system Canis familiaris. The experiment in a line: Antiarrhythmic property A-V nodal conduction time(post drug) is compared to lidocaine(2) using dose (3 and 6 mg/kg). Type of test: functional, Canis lupus familiaris, Heart. In a few lines:
as §2

Calls of active or inactive are those of the source.

As for `CC(C)N1CC2CN(C(C)C)CC(C1)C21SCCS1`, the figures for the HV interval in [1] and in test [8] were 40 ms and 30 ms, respectively. Further, the MBP in test [2] is reported as 61 mmHg; in test [10], 76 mmHg. Further, the QT in [3] is 270 ms; in test [11], 236 ms. Moreover, the HR in test [4] was found to be 154 beats min-1; in [9], 105 beats min-1. Besides, the AH interval in test [5] stood at 56 ms; in test [7], 75 ms. For the same molecule, the VERP in test [6] was 140 ms; in test [12], 180 ms.
As to `CC(C)N1CC2CC(CN(C(=O)c3ccc(N)cc3)C2)C1.Cl.Cl`, the HR was determined as 130 beats min-1 in [13] and 115 beats min-1 in test [17]. The MBP worked out at 100 mmHg in [14] and 77 mmHg in [15]. The molecule also displayed an NSVT in [16] of 6 mg/kg. The QT in test [3] worked out at 220 ms; in [11], 210 ms. In addition, the AH interval amounted to 55 ms in [5] and 65 ms in test [7]. In test [18], this molecule returned a VERP of 220 ms.
`CC(C)N1CC2CC(CN(C(=O)c3ccc(-n4ccnc4)cc3)C2)C1`: the HV interval came to 37 ms in test [19] and 32 ms in test [8]. The HR in test [13] stood at 148 beats min-1; in [17] it was 110 beats min-1. Besides, the MBP in test [14] is 94 mmHg; in [15], 84 mmHg. Further, the VERP in test [16] was 144 ms; in test [18], 187 ms. Further, the QT in test [3] is on record as 288 ms; in [11], 196 ms. The AH interval in test [5] is reported as 57 ms; in test [7], 66 ms.
In the case of `CC(C)N1CC2CC(CN(C(=O)c3ccc(NS(C)(=O)=O)cc3)C2)C1`, the AH interval entry in test [20] and in test [22] was “inactive” each time. Further, the HV interval result in test [21], in test [25], in [28] and in test [29] was “inactive” each time. For the same molecule, the NE entry in test [22] was “inactive”. Further, the OT result in test [23] and in [27] was “inactive” in each case. The OT interval result in test [24] and in test [30] was “inactive” each time. For the same molecule, the VERP result in test [26] and in [28] was “inactive” each time.
`O=C(c1ccccc1)N1CC2CC(CN(CC3CC3)C2)C1`: the HV interval entry in test [31] and in test [25] was “inactive” each time. Besides, the MBP in [14] worked out at 92 mmHg; in test [33], 83 mmHg. Besides, the figures for the VERP in [16] and in [12] were 170 ms and 190 ms, respectively. Further, the QT interval result in test [23] and in [27] was “inactive” throughout. The AH interval amounted to 65 ms in test [5] and 70 ms in test [34]. The values for the HR in test [32] and in test [17] were 120 beats min-1 and 111 beats min-1, respectively.
Regarding `CC(C)N1CC2CC(CN(C(=O)c3ccc(NS(C)(=O)=O)cc3)C2)C1.Cl`, the HR in test [13] and in test [17] was 150 beats min-1 in each case. For the same molecule, the MBP in [14] and in test [33] was 95 mmHg each time. The NSVT in [12] is 6 mg/kg.
